GAA850 FXN act: increases GAA850 frataxin promoter reporter activity. activation, % at 6 µM. HEK293 lucGAA850 FXN promoter luciferase reporter, 24 h; percent of 10 µM SAHA response. 0.56% of 360,000 active. AID 540364;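 active means activation above the average of all compounds screened plus 3 SD, cutoff fixed separately per campaign, cut at about 7.5% in these data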;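 further: 0% = DMSO wells and 100% = 10 µM SAHA wells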
procasp7 counter: activates human procaspase-7, counter-screen for procaspase-3 activators | P55210 | activation, % at 8.5 µM | 0.093% of 330,000 active | recombinant procaspase-7, Ac-DEVD-pNA absorbance 405 nm; D23A/D198A/D206A triple mutant, cannot self-cleave; scale: DMSO 0, 5 µM enzyme 100;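 active means percent activation above the screen-wide mean plus 3 SD, cut at about 25% in these data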
Target sequence (P55210 whole entry D23A/D198A/D206A): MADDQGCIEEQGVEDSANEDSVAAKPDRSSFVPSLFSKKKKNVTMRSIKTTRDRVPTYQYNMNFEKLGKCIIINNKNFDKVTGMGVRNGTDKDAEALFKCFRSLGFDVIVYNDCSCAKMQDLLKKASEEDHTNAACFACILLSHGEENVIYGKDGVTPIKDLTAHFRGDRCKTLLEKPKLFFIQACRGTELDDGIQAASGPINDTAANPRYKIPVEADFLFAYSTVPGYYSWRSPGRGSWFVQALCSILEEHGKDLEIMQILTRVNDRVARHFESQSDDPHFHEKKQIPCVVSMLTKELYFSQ
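Assay system: Uncleavable procaspase-7 mutant enzyme / Input: 2 µM procaspase-7 mutant as dispensed / Dosing: single nominal 8.5 µM compound dose, 0.8% DMSO final / Timing: 1 h enzyme–compound preincubation and 2 h substrate reaction, both 25 °C / Detection: p-Nitroaniline absorbance at 405 nm, read at 0 and 120 min / Replication: singlicate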
procasp3 activ: activates human procaspase-3; activation, % at 8.5 µM; 0.11% of 330,000 active; AID 463141; P42574; recombinant procaspase-3 D3A, Ac-DEVD-pNA absorbance 405 nm;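 active means activation above the mean of all tested compounds plus 3 SD, cut at about 21% in these data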;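 further: 0% = DMSO alone and 100% = DMSO wells spiked with extra 5 µM PC-3 D3A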
Target sequence (P42574 whole entry D9A/D28A/D175A): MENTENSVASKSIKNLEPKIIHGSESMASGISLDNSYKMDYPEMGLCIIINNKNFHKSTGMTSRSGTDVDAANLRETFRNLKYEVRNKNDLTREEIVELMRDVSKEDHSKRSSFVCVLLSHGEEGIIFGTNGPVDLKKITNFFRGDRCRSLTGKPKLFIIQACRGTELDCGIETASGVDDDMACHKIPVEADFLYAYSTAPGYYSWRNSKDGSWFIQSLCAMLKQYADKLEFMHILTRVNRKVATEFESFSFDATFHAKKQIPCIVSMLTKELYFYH
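Test system: Procaspase-3 D3A mutant; medium: Zinc-free HEPES/NaCl buffer with 0.01% Triton X-100 at pH 7.4; reagent: DEVD-pNA substrate; doses: one concentration, 8.5 µM nominal, 0.8% DMSO; times: 1 h preincubation plus 2 h reaction at 25 °C; signal: Epi-absorbance at 405 nm of released p-nitroaniline, 0 and 120 min; replicates: singlicate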
proCasp7 act trip: activates human procaspase-7, counter-screen for procaspase-3 activators. recombinant procaspase-7, Ac-DEVD-pNA absorbance; asp23/198/206-to-Ala mutant, cannot self-cleave. activation, % at 8.5 µM. 210 tested, under 10 active. shares compounds with procasp3 activ;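 active means mean activation above a set limit taken from an earlier procaspase-7 screen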;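 further: 0% = DMSO wells and 100% = DMSO plus 5 µM procaspase-7 enzyme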
procasp3 conf: confirmation of human procaspase-3 activators; shares compounds with procasp3 activ; recombinant PC-3 D3A, Ac-DEVD-pNA absorbance 405 nm; 100% is higher-enzyme control; activation, % at 8.5 µM; 10% of 210 active;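 active means mean activation above a set limit carried over from the earlier primary screen, cut at about 22% in these data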
Starred values were filed as active, the others as inactive; · = not tested or not shown. Shown are actives, neighbours in structure and some others; about 0.7% of the full set was active somewhere.

SMILES	GAA850 FXN act	procasp7 counter	procasp3 activ	others
COc1ccc(N(C(=O)c2snc(C(N)=O)c2N)C(C(=O)NCc2ccccc2)c2ccc(O)cc2)cc1OC (stereo unspecified)	-1	·	·
O=C(c1sccc1-c1ccccc1)N1CCN(S(=O)(=O)c2ccccc2F)CC1	3	5	2
C/C(=N\NC(=O)c1c(Cl)c(C)nn1C)c1ccc(NC(=O)C2CCC2)cc1	-2	8	1
CCOc1ccc(N2CC(C(=O)N3CCN(c4ccccn4)CC3)CC2=O)cc1 (stereo unspecified)	0	-1	-6
COc1ccc2oc(=O)c(-c3nc4ccccc4o3)cc2c1	6	5	8
Oc1ccc(-c2cn3ccccc3n2)cc1	2	1	-2
CCCCOn1c(C)c(C(=O)OCC)c2c3nonc3ccc21	0	22	24*	proCasp7 act trip=13;procasp3 conf=25*
NC(=O)c1c(NC(=O)c2ccccc2F)sc2c1CCCC2	4	-20	37*	proCasp7 act trip=-21;procasp3 conf=-66
O=C1OCCN1C(=O)[C@H]1[C@H](c2ccc(Cl)cc2)C(c2cccc(Cl)c2)=NN1c1ccccc1	4	18	23*	proCasp7 act trip=-22;procasp3 conf=-14
COc1ccc(NC(=O)CSc2ccc3nnc(-c4cccnc4)n3n2)cc1OC	-1	-9	0
Cc1cc(C)c(CN2CCC(n3nccc3NC(=O)C3CCOC3)CC2)cc1C (stereo unspecified)	0	-8	-3
COc1ccc(C2(C)NC(=O)N(CC(=O)Nc3c(C)n(C)n(-c4ccccc4)c3=O)C2=O)cc1 (stereo unspecified)	1	3	2
COc1ccc2oc(C(=O)OCC(=O)Nc3cc(S(=O)(=O)N4CCOCC4)ccc3OC)c(C)c2c1	-1	6	22*	proCasp7 act trip=0;procasp3 conf=1
CC1CC(C)(C)CC2(C1)NC(=O)N(CC(=O)Nc1ccc3[nH]c(=O)[nH]c3c1)C2=O (stereo unspecified)	0	0	37*	proCasp7 act trip=2;procasp3 conf=4
OC[C@@H]1[C@@H](c2ccc(Cl)cc2)C(c2ccc(F)cc2)=NN1c1ccccc1	1	17	24*	proCasp7 act trip=-20;procasp3 conf=-16
O=C(NCc1cccs1)C1CCC(=O)N(Cc2cccc(C(F)(F)F)c2)C1 (stereo unspecified)	2	-6	42*	proCasp7 act trip=2;procasp3 conf=2
O=C(O)c1nn(CC(=O)N2CCC(Cc3ccccc3)CC2)c(=O)c2ccccc12	0	2	4
CCC(=O)N(Cc1c(C)nn(-c2ccccc2)c1Cl)c1ccc(Cl)cc1	2	4	3
COc1cccc(CNC(=O)Cn2cc([N+](=O)[O-])cn2)c1	1	7	-1
CCCNc1c(NS(=O)(=O)c2cccs2)c(=O)oc2ccccc12	2	-7	4
CC1(C(=O)O)CCN1C(=O)c1cccc(OC(F)(F)F)c1 (stereo unspecified)	-2	·	·
Cc1cccc(C2CC(c3ccccc3)=NN2c2ccc(S(N)(=O)=O)cc2)c1 (stereo unspecified)	2	·	·
COC(CNC(=O)c1coc2nc3ccccc3nc12)OC	-2	-6	-10
CC(=O)Nc1cc(-c2ccc(CO)cc2)cn2c(-c3cccc(C(F)(F)F)c3)cnc12	4	·	·
O=C(Cn1c2ccccc2c(=O)c2ccccc21)Nc1ccccc1F	2	-12	28*	proCasp7 act trip=-21;procasp3 conf=-14
SMILES	GAA850 FXN act	procasp7 counter	procasp3 activ	others
COc1ccc(C(C(=O)NCc2ccccc2)N(C(=O)c2snc(C(N)=O)c2N)c2ccccc2OC)cc1OC (stereo unspecified)	1	4	2
COc1ccc(C(=O)Nc2ccccc2C(=O)Nc2cc(C)ccn2)cc1	4	1	-13
COc1ccc(N2CCN(C(=O)CC34CC5CC(CC(C5)C3)C4)CC2)c([N+](=O)[O-])c1	-2	-3	22*	proCasp7 act trip=2;procasp3 conf=4
CC(C)c1ccc(-n2nc3ccc(N)cc3n2)cc1	1	23	31*	proCasp7 act trip=-18;procasp3 conf=3
OC[C@@H]1CN(Cc2ccc(Cl)cc2)C[C@H](n2cnc3c(N4CCN(c5ccccc5)CC4)ncnc32)O1	-2	·	·
N#Cc1ccc(/C=C\c2nccc3c2[nH]c2ccccc23)cc1	1	1	48*	proCasp7 act trip=-21;procasp3 conf=-14
CCOc1cc(N2CCOCC2)c(OCC)cc1NC(=O)c1ccc(OC(C)C)cc1	3	7	-2
CN(C(=O)CSc1ncnc2sccc12)c1c(N)n(Cc2ccccc2)c(=O)[nH]c1=O	0	4	5
CCc1cccc2c(C(=S)N3CCCC3)c[nH]c12	2	11	-2
Cc1cccc(C2=NN(c3ccc(Br)cc3)[C@@H](C(=O)N3CCOC3=O)[C@@H]2c2ccc(Cl)cc2)c1	1	25	23*	proCasp7 act trip=-21;procasp3 conf=-13
O=C1C2CCCN2C(=S)N1c1ccc(Cl)cc1 (stereo unspecified)	0	-21	-7
Cc1c(CCC(=O)NCCCN2CCCC2=O)c(=O)oc2cc(O)ccc12	1	19	26*	proCasp7 act trip=-21;procasp3 conf=-14
CC(=O)Oc1c(-c2ccc(Br)o2)oc2ccccc2c1=O	1	24	27*	proCasp7 act trip=-4;procasp3 conf=21*
Cc1c(C(=O)NCc2cccnc2)sc2nc(-c3ccccc3)cn12	5	-10	-10
CCOC(=O)C1=C(C)NC(C)=C(C(=O)OCC)C1C(=O)OCC(=O)NC1(C#N)CCCCC1	-4	-12	0
CCCCn1nc(C(=O)N(C)C2CCCCC2)c2ccccc2c1=O	1	9	22*	proCasp7 act trip=1;procasp3 conf=5
Cc1ccc(N(Cc2ccccc2)C(=O)c2ccc(Cl)c(S(=O)(=O)N3CCOCC3)c2)cc1	-1	7	-2
O=C(Cn1ncc2c3ccccc3n(Cc3ccccc3)c2c1=O)N1CCN(c2ccccn2)CC1	19*	-1	-1
C[C@]1(C(=O)NCCCNc2ncc(C(F)(F)F)cc2Cl)C=C[C@@H](Cc2ccccc2)N1C(=O)c1ccccc1	0	-10	-1
CCc1cc2c(-c3ccccc3)cc(=O)oc2cc1OC(C)C(=O)NCC1CCC(C(=O)O)CC1 (stereo unspecified)	0	0	1
Cc1ccc2c(cnn2C(=O)CCC(=O)N2CCCCC2C)c1 (stereo unspecified)	0	-9	1
COc1ccc(C2CC(c3cccc(C)c3)n3ncnc3N2)cc1 (stereo unspecified)	1	-1	-4
Cc1cc(C)c(C#N)c(SCc2nc3ccccc3[nH]2)n1	6	2	156*	proCasp7 act trip=-2;procasp3 conf=5
O=C(Nc1ccc(S(=O)(=O)N2CCOCC2)cc1)c1cccc(Br)c1	2	9	-1
O=C1OCCN1C(=O)[C@H]1[C@H](c2ccc(Cl)cc2)C(c2ccccc2)=NN1c1ccc(Br)cc1	0	24	28*	proCasp7 act trip=-20;procasp3 conf=-10
Cc1cccc(N/C=C/c2onc(C)c2[N+](=O)[O-])c1	5	-5	0
